ChEMBL document CHEMBL1135760, “Anilinoquinazoline inhibitors of fructose 1,6-bisphosphatase bind at a novel allosteric site: synthesis, in vitro characterization, and X-ray crystallography” (J Med Chem, 2002)

How the values were obtained:
[1] = biological target: T1, Fructose-1,6-bisphosphatase 1 (Rattus norvegicus, UniProt P19112, Q56H); experiment: Concentration required for 50% Inhibition against (F16BP) Fructose-1,6-bisphosphatase in rat single mutant (Gln55His) enzyme using malachite green assay
Outline: (§1)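 Recombinant rat liver F16BPase (wild type or Gln50Lys/Gln55His double, Gln50Lys or Gln55His single mutants), expressed in E. coli BL21(DE3) and purified, 40 ng/well. Enzyme added to substrate plus compound with no preincubation. Final buffer was 50 mM HEPES pH 7.2, 100 mM KCl, 2 mM MgCl2, 2 mM EGTA, 1 mM DTT, 500 μM fructose-1,6-bisphosphate. Incubation 40 min at room temperature. Released phosphate read at 620 nm with ammonium molybdate/malachite green. Means of ≥3 experiments. Dose-response tested up to 10 μM.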

[2] = biological target: T2, Fructose-1,6-bisphosphatase 1 (Rattus norvegicus, UniProt P19112); experiment: Concentration required for 50% Inhibition against (F16BP) Fructose-1,6-bisphosphatase in rat wild type enzyme using malachite green assay; outline: as §1
T2 sequence (P19112 whole entry): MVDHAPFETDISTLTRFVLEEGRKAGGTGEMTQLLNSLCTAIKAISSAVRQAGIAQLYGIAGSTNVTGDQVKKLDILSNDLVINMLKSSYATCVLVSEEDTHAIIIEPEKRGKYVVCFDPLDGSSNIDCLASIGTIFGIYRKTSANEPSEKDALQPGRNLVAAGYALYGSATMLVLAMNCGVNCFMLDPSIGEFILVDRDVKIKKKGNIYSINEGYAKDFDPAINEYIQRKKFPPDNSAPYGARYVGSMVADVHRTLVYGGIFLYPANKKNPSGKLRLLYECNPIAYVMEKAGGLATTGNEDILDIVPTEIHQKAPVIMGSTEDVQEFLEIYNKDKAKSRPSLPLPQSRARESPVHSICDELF

[3] = biological target: Fructose-1,6-bisphosphatase 1 (Rattus norvegicus, UniProt P19112, Q51K/Q56H); experiment: Concentration required for 50% Inhibition against (F16BP) Fructose-1,6-bisphosphatase in rat double mutant (Gln50Lys Gln55His) enzyme using malachite green assay; outline: as §1
[4] = biological target: Fructose-1,6-bisphosphatase 1 (Rattus norvegicus, UniProt P19112, Q51K); experiment: Concentration required for 50% Inhibition against (F16BP) Fructose-1,6-bisphosphatase in rat single mutant (Gln50Lys) enzyme using malachite green assay; outline: as §1
[5] = Inhibition of human recombinant wild type fructose-1,6-bisphosphatase (F16BP)
[6] = biological target: T1, Fructose-1,6-bisphosphatase 1; experiment: Concentration required for 50% Inhibition against (F16BP) Fructose-1,6-bisphosphatase in rat single mutant(Gln55His) enzyme using malachite green assay; outline: as §1

Sequence of Fructose-1,6-bisphosphatase 1 (Rattus norvegicus, UniProt P19112, Q51K/Q56H) (P19112 2-363 Q51K/Q56H limits assumed): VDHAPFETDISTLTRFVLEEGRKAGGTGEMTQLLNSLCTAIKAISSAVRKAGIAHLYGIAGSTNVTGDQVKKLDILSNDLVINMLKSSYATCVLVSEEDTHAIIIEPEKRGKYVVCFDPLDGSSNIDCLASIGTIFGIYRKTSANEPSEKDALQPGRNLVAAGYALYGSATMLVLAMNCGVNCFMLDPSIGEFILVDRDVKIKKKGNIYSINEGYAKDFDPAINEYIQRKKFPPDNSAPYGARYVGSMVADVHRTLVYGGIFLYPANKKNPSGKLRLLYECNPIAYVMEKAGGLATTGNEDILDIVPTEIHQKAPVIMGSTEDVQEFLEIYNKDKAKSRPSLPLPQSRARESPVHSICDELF
Sequence of Fructose-1,6-bisphosphatase 1 (Rattus norvegicus, UniProt P19112, Q51K) (P19112 2-363 Q51K limits assumed): as the sequence (P19112 2-363 Q51K/Q56H limits assumed) above, with H55Q counted along it
T1 sequence (P19112 2-363 Q56H limits assumed): as the sequence (P19112 2-363 Q51K/Q56H limits assumed) above, with K50Q counted along it

Row | SMILES | IC50 [1] [nM] | IC50 [2] [nM] | IC50 [3] [nM] | IC50 [4] [nM] | IC50 [5] [nM] | IC50 [6] [nM]
1 | CCOc1cc2ncnc(Nc3cccc(-c4csc(CO)n4)c3)c2cc1OCC | 2900 | > 10000 | 340 | > 10000 |  | 
2 | CCOc1cc2ncnc(Nc3cccc(-c4csc(C(N)=O)n4)c3)c2cc1OCC | 3000 | > 10000 | 520 | > 10000 | 930 | 
3 | CCOc1cc2ncnc(Nc3cccc(-c4csc(C)n4)c3)c2cc1OCC |  | > 10000 | 790 | > 10000 | 640 | 3800
